ChEMBL document CHEMBL1122437, “beta 1-selective adrenoceptor antagonists. 1. Synthesis and beta-adrenergic blocking activity of a series of binary (aryloxy)propanolamines” (1983)
The source made the active and inactive calls. The calls are words filed in the database; no cut-off is given here.

Columns and labels:
[1] = target: Beta-2 adrenergic receptor (Cavia porcellus) (UniProt Q8K4Z4)
[2] = target: Beta-1 adrenergic receptor (Cavia porcellus) (UniProt B0FL73)
Rattus norvegicus [3] = species on record: Rattus norvegicus; assay: Ratio of rat Beta-2 to Beta-1 adrenoceptor antagonism; type: functional
In short: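 Anesthetized, carotid-cannulated rats were given isoprenaline (0.2 µg kg-1 iv) before and after accumulative iv antagonist doses. The β1 value is the iv dose halving the tachycardia, read by cardiotachometer from the pulse. The β2 value is the iv dose halving the depressor response. The ratio compares these two doses.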

Rattus norvegicus [4] = assay: Beta-1-adrenoceptor blockade measured as inhibition of tachycardia caused by isoprenaline in anesthetized rats when administered intravenously; type: functional; settings: iv
In short: (§1)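 Anesthetized rats with a catheterized carotid artery for blood pressure. Heart rate was taken from the pulse signal by cardiotachometer. Tachycardia to isoprenaline (0.2 µg kg-1 iv) was recorded before and after accumulative iv doses of antagonist (0.1 mL 100 g-1). The value is the iv dose giving 50% reduction of the isoprenaline tachycardia.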

[5] = target: Beta-1 adrenergic receptor (Rattus norvegicus) (UniProt P18090); assay: Beta-1 adrenergic receptor blockade measured as inhibition of tachycardia caused by isoprenaline in anesthetized rats when administered intravenously; type: functional
Chain of Beta-1 adrenergic receptor (Rattus norvegicus) (P18090 whole entry, looked up): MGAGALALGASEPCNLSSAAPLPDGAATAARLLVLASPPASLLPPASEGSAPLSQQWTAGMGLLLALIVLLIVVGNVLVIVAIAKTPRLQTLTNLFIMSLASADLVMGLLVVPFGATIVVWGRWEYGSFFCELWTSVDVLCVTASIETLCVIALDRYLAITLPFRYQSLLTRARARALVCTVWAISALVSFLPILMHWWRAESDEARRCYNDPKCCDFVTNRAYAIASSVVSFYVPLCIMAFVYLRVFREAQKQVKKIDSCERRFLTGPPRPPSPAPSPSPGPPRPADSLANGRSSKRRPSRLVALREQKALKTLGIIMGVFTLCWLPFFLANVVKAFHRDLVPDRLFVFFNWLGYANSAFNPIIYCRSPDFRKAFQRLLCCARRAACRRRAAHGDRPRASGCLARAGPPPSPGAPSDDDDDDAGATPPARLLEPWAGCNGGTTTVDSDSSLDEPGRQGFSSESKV
In short: as §1

[6] = target: Beta-1 adrenergic receptor (Rattus norvegicus) (UniProt P18090); assay: Beta-1 adrenergic receptor blockade measured as inhibition of tachycardia caused by isoprenaline in anesthetized rats when administered intravenously; inactive; type: functional
In short: as §1

[7] = target: Beta-2 adrenergic receptor (Rattus norvegicus) (UniProt P10608)
Chain of Beta-2 adrenergic receptor (Rattus norvegicus) (P10608 whole entry, looked up): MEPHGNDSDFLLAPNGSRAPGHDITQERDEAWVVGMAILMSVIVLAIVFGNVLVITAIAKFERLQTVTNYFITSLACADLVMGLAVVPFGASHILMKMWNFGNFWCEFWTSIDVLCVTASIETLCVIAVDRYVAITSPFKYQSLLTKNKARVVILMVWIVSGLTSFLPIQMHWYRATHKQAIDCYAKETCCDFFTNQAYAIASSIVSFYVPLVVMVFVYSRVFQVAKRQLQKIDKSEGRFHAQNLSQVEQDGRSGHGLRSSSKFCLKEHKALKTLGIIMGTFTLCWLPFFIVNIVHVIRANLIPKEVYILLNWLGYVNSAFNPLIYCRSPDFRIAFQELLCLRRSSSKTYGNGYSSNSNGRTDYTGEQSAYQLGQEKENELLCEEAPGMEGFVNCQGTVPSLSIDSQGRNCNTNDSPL

Chain of Beta-1 adrenergic receptor (Cavia porcellus) (B0FL73 1-467): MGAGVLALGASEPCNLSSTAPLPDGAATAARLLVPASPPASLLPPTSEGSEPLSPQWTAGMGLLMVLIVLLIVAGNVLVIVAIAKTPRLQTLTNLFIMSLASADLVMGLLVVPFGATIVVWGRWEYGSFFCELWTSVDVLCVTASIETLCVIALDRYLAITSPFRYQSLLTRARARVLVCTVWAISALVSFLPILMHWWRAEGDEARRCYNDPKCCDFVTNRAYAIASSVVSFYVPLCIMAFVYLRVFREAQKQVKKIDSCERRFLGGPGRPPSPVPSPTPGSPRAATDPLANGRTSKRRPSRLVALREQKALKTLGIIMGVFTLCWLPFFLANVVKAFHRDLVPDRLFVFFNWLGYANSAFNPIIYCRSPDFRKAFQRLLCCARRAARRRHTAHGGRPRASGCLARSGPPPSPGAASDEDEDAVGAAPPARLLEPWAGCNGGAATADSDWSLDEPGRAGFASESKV
Chain of Beta-2 adrenergic receptor (Cavia porcellus) (Q8K4Z4 whole entry, looked up): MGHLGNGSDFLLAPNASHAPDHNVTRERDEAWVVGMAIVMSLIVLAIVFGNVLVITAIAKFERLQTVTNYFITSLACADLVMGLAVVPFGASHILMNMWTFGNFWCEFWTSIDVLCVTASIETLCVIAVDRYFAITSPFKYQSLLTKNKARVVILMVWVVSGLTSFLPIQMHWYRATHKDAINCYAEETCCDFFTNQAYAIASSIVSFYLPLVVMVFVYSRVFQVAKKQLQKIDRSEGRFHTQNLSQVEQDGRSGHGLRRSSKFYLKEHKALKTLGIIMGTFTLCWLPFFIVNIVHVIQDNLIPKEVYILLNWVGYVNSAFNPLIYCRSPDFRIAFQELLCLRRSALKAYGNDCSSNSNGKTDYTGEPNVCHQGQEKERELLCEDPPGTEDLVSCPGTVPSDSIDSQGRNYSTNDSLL

Compound | Affinity constant [1] [µM] | Affinity constant [2] [µM] | Ratio (Rattus norvegicus [3]) | ED50 (Rattus norvegicus [4]) [mg/kg] | ED50 [5] [mg/kg] | ED50 [6] | ED50 [7]
CC(C)NC[C@H](O)COc1ccc(OCCCOc2ccc(OC[C@@H](O)CNC(C)C)cc2)cc1 | 0.24 | 0.2 | > 1.74 | 1.15 | – | – | –
CC(C)NC[C@H](O)COc1ccc(OCCCCCCCCCCCCCCOc2ccc(OC[C@@H](O)CNC(C)C)cc2)cc1 | > 10 | 2.2 | – | – | – | – | –
CC(C)NC[C@H](O)COc1ccc(OCCCCCCOc2ccc(OC[C@@H](O)CNC(C)C)cc2)cc1 | > 10 | 0.01 | 3.3 | 0.776 | – | – | –
CC(C)NC[C@H](O)COc1ccc(OCCOCCOCCOc2ccc(OC[C@@H](O)CNC(C)C)cc2)cc1 | 0.03 | 0.01 | 185 | – | 0.05 | – | –
CC(C)NCC(O)COc1cccc2ccccc12 (stereo not given) [PROPRANOLOL] | – | – | – | 0.143 | – | – | –
CC(C)NC[C@@H](O)COc1ccccc1OCCCCCCCCCCCCCCOc1ccccc1OC[C@@H](O)CNC(C)C | 1 | 0.2 | – | – | – | – | –
CC(C)NC[C@H](O)COc1cccc(OCCCOc2cccc(OC[C@@H](O)CNC(C)C)c2)c1 | 0.007 | 0.7 | 1.56 | 0.653 | – | – | –
CC(C)NC[C@H](O)COc1cccc(OCCOCCOc2cccc(OC[C@@H](O)CNC(C)C)c2)c1 | 0.031 | 1 | – | – | – | – | –
CC(C)NC[C@@H](O)COc1ccccc1OCCCCCCCCCCOc1ccccc1OC[C@@H](O)CNC(C)C | 0.17 | 0.004 | 0.26 | – | 0.491 | – | –
CC(C)NC[C@H](O)COc1ccc(OCCCCCCCCOc2ccc(OC[C@@H](O)CNC(C)C)cc2)cc1 | 1.5 | 0.44 | – | – | – | – | –
CC(C)NC[C@H](O)COc1ccc(OCCCCCCCCCCCCCCCCCCCCOc2ccc(OC[C@@H](O)CNC(C)C)cc2)cc1 | 0.42 | 2.5 | – | – | – | – | –
CC(C)NC[C@@H](O)COc1ccccc1OCCCCCCCCOc1ccccc1OC[C@@H](O)CNC(C)C | 0.046 | 0.007 | – | – | – | – | –
CC(C)NC[C@H](O)COc1ccccc1OCCOCCOCCOCCOc1ccccc1OC[C@@H](O)CNC(C)C | 4e-05 | 0.055 | 0.55 | – | 0.029 | – | –
CC(C)NC[C@H](O)COc1ccc(OCCCCCCCCCCOc2ccc(OC[C@@H](O)CNC(C)C)cc2)cc1 | > 10 | 0.022 | – | – | – | inactive | inactive
CC(C)NC[C@H](O)COc1ccccc1OCCOCCOc1ccccc1OC[C@@H](O)CNC(C)C | 0.015 | 0.15 | 0.39 | 0.384 | – | – | –
CC(C)NC[C@@H](O)COc1ccccc1OCCCCCCCCCCCCOc1ccccc1OC[C@@H](O)CNC(C)C | 0.015 | 1 | – | – | – | – | –
CC(C)NC[C@@H](O)COc1ccccc1OCCOCCOCCOc1ccccc1OC[C@@H](O)CNC(C)C | 0.00085 | 0.06 | 1.35 | – | 0.082 | – | –
CC(C)NC[C@H](O)COc1ccc(OCCOCCOc2ccc(OC[C@@H](O)CNC(C)C)cc2)cc1 | 0.36 | 0.01 | 192 | 0.052 | – | – | –
CC(C)NC[C@H](O)COc1ccc(OCCOCCOCCOCCOc2ccc(OC[C@@H](O)CNC(C)C)cc2)cc1 | 0.23 | 0.1 | > 70 | – | 0.282 | – | –
CC(C)NC[C@@H](O)COc1ccccc1OCCCCCCCCCCCCCCCCCCCCOc1ccccc1OC[C@@H](O)CNC(C)C | > 10 | 1.5 | – | – | – | – | –
CC(C)NC[C@H](O)COc1ccccc1OCCCOc1ccccc1OC[C@@H](O)CNC(C)C | 0.00064 | 0.035 | 0.22 | 0.768 | – | – | –
CC(C)NC[C@H](O)COc1ccccc1OCC(O)COc1ccccc1OC[C@@H](O)CNC(C)C | 4.4e-05 | 0.65 | 0.045 | 0.993 | – | – | –
CC(C)NC[C@@H](O)COc1ccccc1OCCCCCCOc1ccccc1OC[C@@H](O)CNC(C)C | 0.4 | 0.003 | 0.13 | 0.399 | – | – | –
CC(C)NC[C@H](O)COc1ccc(OCCCCCCCCCCCCOc2ccc(OC[C@@H](O)CNC(C)C)cc2)cc1 | 10 | 0.1 | – | – | – | – | –
